Bioassay records from PubChem BioAssay.
Shown are actives, neighbours in structure and some others; about 1.3% of the full set was active somewhere.
Tb MetRS inh: blocks T. brucei methionyl-tRNA synthetase activity. purified T. brucei MetRS, ATP depletion, Kinase-Glo luminescence. inhibition, % at 11.9 µM. actives 0.4% (n = 360,000);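 active = inhibition above a per-plate cutoff of the control wells' mean inhibition plus 3 SD, cut at about 5.5% in these data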;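 note: 0% = DMSO wells median and 100% = median of wells with control inhibitor compound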
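Measured by: Kinase-Glo luciferase luminescence reporting remaining unconsumed ATP. Material: purified T. brucei MetRS enzyme. Doses: 11.9 µM compound single dose, 0.9% DMSO. Medium: HEPES buffer containing pyrophosphatase, BSA, spermine, DTT. Times: 15 min preincubation, 2 h reaction, all 25 °C. Reagent: methionine, ATP and bulk E. coli tRNA.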
NS3 helicase inh: inhibitors of Hepatitis C virus NS3 helicase | inhibition, % at 10.9 µM | NS3 helicase DNA unwinding, Cy5 molecular beacon fluorescence | actives 0.56% (n = 290,000);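 active = inhibition above the mean of all tested compounds plus 3 SD, set per campaign, cut at about 35% in these data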;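 note: 0% = DMSO wells and 100% = thioflavine S control wells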
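Control set: DMSO versus 110 µM thioflavine S; Material: NS3 helicase fragment of HCV; Measured by: Cy5 fluorescence at 0 and 60 min, beacon hairpin quenching; Read-out basis: percent inhibition from t60/t0 fluorescence ratio; Times: reaction time 60 min, 25 °C; Repeats: single replicate; Compound dosing: single dose, 10.9 µM nominal final, DMSO 0.8% final.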
Hep lipid drop: hepatic lipid droplet formation modulation; AML12 mouse hepatocytes, oleate lipid droplets, BODIPY imaging; actives 0.4% (n = 240,000); inhibition, % at 6.5 µM;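 active = lipid droplet intensity inhibited by at least 50%, with more than 500 cells counted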
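Material – AML12 mouse liver cells · Also added – oleate loading, 100 µM · Compound dosing – 6.5 µM single-point dosing · Times – overnight treatment with compound plus oleate · Measured by – fluorescence imaging, 20x objective, two fields per well · Read-out – percent inhibition of filter-corrected integrated lipid droplet intensity per well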
core dimer inh: blocks dimerization of HCV core protein | TR-FRET GST/Flag-core106 dimerization, 1536-well | inhibition, % at 5 µM | actives 0.33% (n = 300,000) | AID 1899;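 active = inhibition above the mean of all tested compounds plus 3 SD, set per screening campaign, cut at about 45% in these data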
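System: GST-tagged and Flag-tagged HCV core protein residues 1-106 / Input: core106 proteins, GST 13.5 nM and Flag 17 nM / Buffer or medium: KF-containing HEPES buffer, pH 7.45, DTT, CHAPS, BSA / Probe or stimulus: Eu-anti-GST and XL665-anti-Flag labelled anti-tag antibodies / Schedule: 4 h, 22.5 °C incubation / Technique: TR-FRET 671 and 617 nm emission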
* = called active by the depositor; ? = inconclusive; / = no result given.

SMILES	Tb MetRS inh	NS3 helicase inh	Hep lipid drop	core dimer inh
COc1ccc(-c2cc(C(=O)N/N=C/c3ccc(OC)c(COCC(F)(F)C(F)F)c3)c3ccccc3n2)c(OC)c1	0	12	-25	58*
COc1cccc(CN2CCC2(C)C(=O)Nc2cccc(NS(C)(=O)=O)c2)c1OC (stereo not drawn)	0	/	/	/
COc1cccc(OC)c1C(=O)Nc1cccc(S(=O)(=O)Nc2ccccc2Cl)c1	0	/	/	/
CCn1nc(C)cc1C(=O)N1CCCC(N(C)CCc2ccc(OC)c(OC)c2)C1 (stereo not drawn)	-1	5	-3	10
COc1ccc(-c2ccc(=O)n(Cc3cccc([N+](=O)[O-])c3)n2)cc1	3	-7	52*	4
COc1ccc(OCCC(=O)OCC(=O)NCc2ccco2)cc1	0	16	/	85*
O=C(NN1C(=O)/C(=C/C=C/c2ccccc2)SC1=S)c1ccncc1	-1	26	-2	49*
CC(/C=N/NC(=O)c1cc(-c2ccc(Cl)cc2)nc2ccccc12)=C\c1ccco1	0	11	?	88*
C=CCn1c(SCC(=O)NC2CCCC2)nc2ccccc21	0	/	/	/
O=C(CN1C(=O)CNC1=O)Nc1cc(Cl)cc(Cl)c1	0	/	/	/
O=C(CSc1nc2cc(Cl)ccc2s1)NC(=O)NCc1ccco1	-2	12	/	57*
O=C(OC1CCCCC1)c1ccc2c(c1)C1C=CCC1C(C(=O)O)N2 (stereo not drawn)	/	40*	-3	/
N#C/C(=C(/O)CSc1nnc(Cc2cccs2)n1C1CCCCC1)c1nc2ccccc2[nH]1	1	9	/	63*
O=C(c1ccco1)N(CCC(c1ccccc1)c1ccco1)Cc1ccco1 (stereo not drawn)	-1	14	/	52*
CC(C)(C)c1ccc(C(=O)N2CCC2(C)C(=O)NCc2cccc3ccccc23)cc1 (stereo not drawn)	0	/	/	/
COc1ccc(-c2oc(NC(=O)c3ccc(C)cc3)c(C#N)c2-c2ccc(OC)cc2)cc1	0	-9	14	60*
O=C(Nc1nccs1)c1cc(-c2ccncc2)nc2ccccc12	1	13	-4	56*
O=S1(=O)c2ccccc2N=NN1Cc1ccc(Cl)cc1	0	11	5	47*
Cc1ccc([N+](=O)[O-])cc1CN1CCN(c2ncc(Cc3ccccc3)cn2)CC1	0	/	/	/
CCOP(=O)(OCC)C(C#N)=C1SCN(c2ccccc2)CS1	-1	6	/	90*
COc1ccccc1/C=N/NC(=O)C1=NNC(c2ccccc2)(c2ccccc2)C1	/	6	-20	54*
O=C(NC(=S)Nc1ccccn1)c1ccccc1	0	10	61*	-4
Cc1ccc(S(=O)(=O)N2[C@@H](Cc3ccccc3)CO[C@H]2CC(=O)c2ccc(F)cc2)cc1	0	/	/	/
CC(C)c1cc(Nc2cccc(O)c2)cc(C(C)C)c1O	/	15	/	53*
O=C(Nc1nc2ccccc2s1)c1ccc(OCC2CCCO2)cc1 (stereo not drawn)	0	-11	52*	5
SMILES	Tb MetRS inh	NS3 helicase inh	Hep lipid drop	core dimer inh
COc1ccccc1C(=O)NNC(=O)c1ccc(NC(=O)C(C)C)cc1	-1	-13	4	/
O=C(NCC1CCCO1)c1cccc(S(=O)(=O)Nc2ccccc2Cl)c1 (stereo not drawn)	0	/	/	/
CC(/C=N/NC(=O)CSc1nnc(SCc2ccccc2)s1)=C\c1ccco1	0	16	-1	48*
Cn1c(=O)c2cc(NC(=O)NCCc3cccs3)ccc2n1-c1ccc(C(C)(C)C)cc1	0	/	/	/
COc1ccc(N2CCN(C(=O)c3ccc4c(c3)NC(=O)C(CSCc3ccc(C)cc3)N4)CC2)cc1 (stereo not drawn)	/	16	8	64*
Cc1cc(C(=O)N2CCN(c3ccccc3)CC2)no1	-1	0	/	2
CCCCc1cc(=O)oc2cc(OCC(=O)NC(Cc3c[nH]c4ccc(O)cc34)C(=O)O)ccc12 (stereo not drawn)	2	13	-5	-1
